From ChEMBL document CHEMBL1130978, “Discovery of FR115092: a novel antinephritic agent” (1998) come the findings set out here.

Common to all, as to assay type: functional
Common to all, as to conditions: route oral

The test system of experiment [1] is Mus musculus. Nature of the experiment: Compound was tested for the inhibition of proteinuria in the graft-versus-host disease (GVHD) in mice at 100 mg/kg p.o.; 8/10 mice died.
For experiment [2], the system named is Mus musculus. Description: Inhibition of proteinuria in the graft-versus-host disease mice following 100 mg/kg p.o. administration. The gist of the method: (§1)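 Chronic GVHD induced in 6-week-old female ([…] x DBA/2)F1 mice by two injections of DBA/2 spleen cells (5 x 10^7 cells each), given 5 days apart. Oral dosing once daily for 8 weeks, starting 3 days after the second injection. Urinary albumin measured after the last dose by single radial immunodiffusion with rabbit anti-mouse serum albumin antiserum. Ten mice per group. Value reported as % inhibition of proteinuria.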

Experiment [3] has as its system Mus musculus. Description: Compound was tested for the inhibition of proteinuria in the graft-versus-host disease (GVHD) in mice at 100 mg/kg p.o.; 9/10 mice died.
Experiment [4] relates to Mus musculus. Nature of the experiment: Antinephritic activity on chronic graft-versus-host disease (GVHD) in mice at 10 mg/kg p.o. The gist of the method:
as §1

For experiment [5], the system named is Mus musculus. Description: Antinephritic activity on chronic graft-versus-host disease (GVHD) in mice at 32 mg/kg p.o. Put shortly: as §1

As usually defined, the inhibition in vivo is the drop in the measured response relative to a control, in per cent. Read a high inhibition in vivo as strong suppression. In the experiment with Mus musculus [1], `Nc1ncc([S+]([O-])c2ccncc2)s1` (stereo not given) registered an inhibition in vivo at 100 mg/kg of 100%.

In the experiment with Mus musculus [2], `Nc1ccc([S+]([O-])c2cnc(N)s2)cc1` (stereo not given) displayed an inhibition in vivo at 100 mg/kg of 79%.

In the experiment on Mus musculus [3], `Nc1ccc([S+]([O-])c2ccncc2)cc1` (stereo not given) yielded an inhibition in vivo at 100 mg/kg of under 50%.

Turning to `Nc1ccc(NS(=O)(=O)c2ccc(N)cc2)cc1`, the inhibition in vivo at 100 mg/kg in the experiment on Mus musculus [2] stood at 54%.

`CS(=O)(=O)Nc1ccc(C(=O)c2ccc(N)cc2)cc1` registered an inhibition in vivo at 100 mg/kg with Mus musculus [2] of under 50%.

In the experiment with Mus musculus [2], `Nc1ccc([S+]([O-])c2ccc(N)cc2)cc1` had an inhibition in vivo at 100 mg/kg of 95%.

In the experiment with Mus musculus [2], `Nc1ccc([S+]([O-])c2ncccn2)cc1` (stereo not given) showed an inhibition in vivo at 100 mg/kg of 99%.

As for `Cc1cc(C(=O)c2ccc(N)cc2)cc(C)c1N`, the inhibition in vivo at 100 mg/kg in the experiment with Mus musculus [2] was 99%.

In turn, `Cc1cc(C(=O)c2ccc(N)cc2)ccc1N` showed an inhibition in vivo at 100 mg/kg in the experiment on Mus musculus [2] of 100%.

The compound `Nc1ccc(C(=O)c2cccc(N)c2)cc1` registered an inhibition in vivo at 100 mg/kg in the experiment on Mus musculus [2] of under 50%.

In the experiment with Mus musculus [2], `Nc1ccc(NC(=O)c2ccc(N)cc2)cc1` came in with an inhibition in vivo at 100 mg/kg of under 50%.

Regarding `Nc1ccc(C(=O)c2ccncc2)cc1`, in the experiment with Mus musculus [2], the inhibition in vivo at 100 mg/kg was found to be 89%.

In the experiment on Mus musculus [2], `NC(=O)Nc1ccc(C(=O)c2ccc(N)cc2)cc1` had an inhibition in vivo at 100 mg/kg of under 50%.

In turn, `Nc1ccc(Oc2ccc(N)cc2)cc1` came in with an inhibition in vivo at 100 mg/kg with Mus musculus [2] of 93%.

In the experiment with Mus musculus [2], `Nc1ncc(Sc2ccccn2)s1` yielded an inhibition in vivo at 100 mg/kg of 90%.

For `Cn1ccnc1[S+]([O-])c1ccc(N)cc1` (stereo not given), in the experiment with Mus musculus [2], the inhibition in vivo at 100 mg/kg is under 50%.

`Nc1ccc(C(=O)c2ccc(N)cc2)cc1` showed an inhibition in vivo at 100 mg/kg with Mus musculus [2] of 95%.

As for `Nc1ncc([S+]([O-])c2ccccn2)s1` (stereo not given), the inhibition in vivo at 100 mg/kg in the experiment on Mus musculus [2] stood at 98%.

With `Nc1ncc(S(=O)(=O)c2ccccn2)s1`, in the experiment with Mus musculus [4], the inhibition in vivo at 10 mg/kg worked out at 63%. The compound further displayed an inhibition in vivo at 100 mg/kg in the experiment on Mus musculus [2] of 92%. This compound also returned an inhibition in vivo at 32 mg/kg in the experiment on Mus musculus [5] of 29%.

Turning to `Nc1ccc(Sc2ccc(N)cc2)cc1` [4,4'-THIODIANILINE], in the experiment on Mus musculus [2], the inhibition in vivo at 100 mg/kg was 70%.

`Nc1ccc(S(=O)(=O)c2ccc(N)cc2)cc1` [DAPSONE] gave an inhibition in vivo at 10 mg/kg in the experiment with Mus musculus [4] of under 50%. The same compound displayed an inhibition in vivo at 100 mg/kg with Mus musculus [2] of 95%. In addition, the inhibition in vivo at 32 mg/kg in the experiment on Mus musculus [5] is under 50%.
